Source: ChEMBL document CHEMBL1144159, “Impacts of baicalein analogs with modification of the 6th position of A ring on the activity toward NF-kappaB-, AP-1-, or CREB-mediated transcription” (Bioorg Med Chem Lett, 2008)

How the values were obtained:
[1] = biological target: Cyclic AMP-responsive element-binding protein 1 (Homo sapiens) (UniProt P16220); assay: Effect on transcriptional activity of CREB transfected in forskolin-stimulated human Hep G2 cells after 4 hrs by luciferase reporter gene assay relative to control; assay type: cell-based; settings: HepG2
Chain of Cyclic AMP-responsive element-binding protein 1 (Homo sapiens) (P16220 whole entry): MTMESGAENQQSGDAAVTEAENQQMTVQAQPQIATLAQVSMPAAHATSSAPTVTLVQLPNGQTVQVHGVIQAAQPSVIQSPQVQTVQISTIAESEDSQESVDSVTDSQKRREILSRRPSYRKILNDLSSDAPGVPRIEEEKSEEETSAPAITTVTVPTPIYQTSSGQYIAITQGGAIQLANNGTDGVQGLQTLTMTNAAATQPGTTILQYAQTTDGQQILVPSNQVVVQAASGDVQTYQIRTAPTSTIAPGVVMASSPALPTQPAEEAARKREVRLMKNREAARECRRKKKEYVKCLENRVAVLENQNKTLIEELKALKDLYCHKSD
Method in brief: (§1)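 HepG2 lines stably carrying luciferase reporters (NF-κB-luc, AP-1-luc, CRE-luc) were pretreated with a range of compound concentrations for 1 h, then incubated 4 h with or without stimulus: TNFα for NF-κB, TPA for AP-1, forskolin for CREB. Luciferase activity is expressed as % of the drug-free control, with or without stimulus. Amax is the maximal fold activity versus control; AC50 is the concentration giving 50% of maximal activity. Mean ± SD of ≥3 independent experiments.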

[2] = biological target: Transcription factor Jun (Homo sapiens) (UniProt P05412); assay: Effect on transcriptional activity of AP1 transfected in TPA-stimulated human Hep G2 cells after 4 hrs by luciferase reporter gene assay relative to control; assay type: cell-based; settings: HepG2; method in brief: as §1
Chain of Transcription factor Jun (Homo sapiens) (P05412 whole entry): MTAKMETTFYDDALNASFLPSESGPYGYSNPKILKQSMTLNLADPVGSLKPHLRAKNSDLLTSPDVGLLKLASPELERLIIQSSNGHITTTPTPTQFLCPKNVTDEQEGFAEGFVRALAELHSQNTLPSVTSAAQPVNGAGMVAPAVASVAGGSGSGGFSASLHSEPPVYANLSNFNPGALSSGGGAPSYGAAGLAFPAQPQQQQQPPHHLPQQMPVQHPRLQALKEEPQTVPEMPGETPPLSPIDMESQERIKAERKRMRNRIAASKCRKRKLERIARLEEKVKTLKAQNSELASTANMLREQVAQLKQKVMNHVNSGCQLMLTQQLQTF

HepG2 [3] = assay: Effect on transcriptional activity of NF-kappaB transfected in human Hep G2 cells after 1 hr by luciferase reporter gene assay relative to control; assay type: cell-based; method in brief: as §1
[4] = biological target: Transcription factor Jun (Homo sapiens) (UniProt P05412); assay: Effect on transcriptional activity of AP1 transfected in human Hep G2 cells after 1 hr by luciferase reporter gene assay relative to control; assay type: cell-based; settings: HepG2; method in brief: as §1
HepG2 [5] = assay: Effect on transcriptional activity of NF-kappaB transfected in TNF-alpha-stimulated human Hep G2 cells after 4 hrs by luciferase reporter gene assay relative to control; assay type: cell-based; method in brief: as §1
[6] = Effect on transcriptional activity of NF-kappaB transfected in human Hep G2 cells after 1 hr by luciferase reporter gene assay; assay type: cell-based; settings: HepG2, 1 h; method in brief: as §1
KB [7] = assay: Cytotoxicity against multi-drug resistant human KB cells overexpressing mdr1 after 3 days; assay type: functional, cell-based; settings: 72 h
Method in brief: (§2)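 KB cells and their multidrug-resistant KB/MDR subline overexpressing mdr1, incubated with compound for 3 days (doubling time about 20–24 h). Growth inhibition is given as IC50, the concentration inhibiting 50% of cell growth. Values are the mean of three independent experiments.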

[8] = biological target: Cyclic AMP-responsive element-binding protein 1 (Homo sapiens) (UniProt P16220); assay: Effect on transcriptional activity of CREB transfected in human Hep G2 cells after 1 hr by luciferase reporter gene assay relative to control; assay type: cell-based; settings: HepG2; method in brief: as §1
KB [9] = assay: Cytotoxicity against human KB cells after 3 days; assay type: functional, cell-based; settings: 72 h; method in brief: as §2
[10] = Effect on transcriptional activity of NF-kappaB transfected in TNF-alpha-stimulated human Hep G2 cells after 4 hrs by luciferase reporter gene assay; assay type: cell-based; settings: HepG2, 4 h; method in brief: as §1

Structure (SMILES)	fold change (FC) [1]	fold change (FC) [2]	fold change (FC) (HepG2 [3])	fold change (FC) [4]	fold change (FC) (HepG2 [5])	AC50 [6] [µM]	IC50 (KB [7]) [µM]	fold change (FC) [8]	IC50 (KB [9]) [µM]	AC50 [10] [µM]
O=c1cc(-c2ccccc2)oc2cc(O)c(OCc3ccccc3)c(O)c12	7.69	0.85	2.08	1.36	1.47	0.5	3.2	1.31	–	–
COc1c(O)cc2oc(-c3ccccc3)cc(=O)c2c1O [OROXYLIN A]	2.61	1.27	4.12	1.41	2.5	4.8	16.1	1.28	31.1	5
CCCOc1c(O)cc2oc(-c3ccccc3)cc(=O)c2c1O	7.35	1.05	1.81	1.43	1.36	–	> 100	1.59	–	–
CCOc1c(O)cc2oc(-c3ccccc3)cc(=O)c2c1O	14.5	1.21	2.92	1.35	1.27	0.7	17.5	1.81	–	–
CC(=O)Oc1c(O)cc2oc(-c3ccccc3)cc(=O)c2c1O	5.21	1.18	6.62	1.44	3.47	2.2	61.6	2.04	–	2.2
O=c1cc(-c2ccccc2)oc2cc(O)c(O)c(O)c12 [BAICALEIN]	2.2	1.26	4.92	1.44	3.35	8.3	87.1	1.35	–	8.6
